Format in all cases: functional
Test [1] has as its system Rattus norvegicus. In words: Compound was tested for inhibition of cholesterol biosynthesis in rats by oral dosing (po). The essentials: (§1)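 Fasted rats, dosed orally or intravenously as the line states; the read-out is inhibition of cholesterol biosynthesis from acetate.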
Test [2] relates to Rattus norvegicus. In words: Compound was tested for inhibition of cholesterol biosynthesis in rats by intravenous (iv) dose of 4 uM/Kg. The essentials:
as §1

For test [3], the species on record is Rattus norvegicus. In words: (§2) Esterase susceptibility was determined from the initial rate of aldehyde release upon incubation of the prodrug with homogenized rat small intestinal mucosa relative to compound 9.
Test [4] has as its system Rattus norvegicus. In words: Compound was tested for inhibition of cholesterol biosynthesis in rats by oral dose of 28 uM/Kg. Conditions: at 28 µmol/kg.
Test [5] concerns Rattus norvegicus. In words: Compound was tested for inhibition of cholesterol biosynthesis in rats by intravenous (iv) dosing. The essentials: as §1
For test [6], the species on record is Rattus norvegicus. Described as §2. The essentials:
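A rat intestinal mucosal esterase preparation was incubated with 200 μM prodrug in 20 mM Tris, pH 7.0, at 37 °C. Timed aliquots were quenched with 0.5 M sodium acetate, pH 3.8. Released aldehyde was measured colorimetrically with methylbenzothiazolinehydrazone/ferric chloride (A625) against an aldehyde standard curve. Initial rate is given as pmol aldehyde/min per esterase unit, normalised to a reference prodrug.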
This is another data set of the same source.

In test [7] the test system is Rattus norvegicus. In words: Compound was tested for inhibition of cholesterol biosynthesis in rats by intravenous (iv) dose of 22 uM/Kg. The essentials:
as §1

As usually defined, the ED50 is the dose at which the effect has come halfway, by size or by number of responders. In general, Inhibition refers to the change of the read-out against control, counted positive when it falls.

In turn, `CCC(=O)OC(OP(=O)(OC(OC(=O)CC)C(C)C)C(CCCc1cccc(Oc2ccccc2)c1)S(=O)(=O)O)C(C)C` (centres undefined) registered an ED50 in the test on Rattus norvegicus [1] of 7.9 µmol/kg.

For `CC(C)=CCC/C(C)=C/CC/C(C)=C/CCCC(P(=O)(OCOC(=O)CC1CCCCC1)OCOC(=O)CC1CCCCC1)S(=O)(=O)[O-].[K+]` (centres undefined), the Inhibition in the test with Rattus norvegicus [2] was -35%. Moreover, it took a dose of 4.1 µmol/kg to reach the 50% effect level in the test on Rattus norvegicus [1] (ED50). Besides, the Relative esterase susceptibility in the test filed under Rattus norvegicus [3] is given as 0.49.

Consider `CC(OC(=O)C(C)(C)C)OP(=O)(OC(C)OC(=O)C(C)(C)C)C(CCCc1cccc(Oc2ccccc2)c1)S(=O)(=O)[O-].[K+]` (centres undefined), for which the ED50 in the test with Rattus norvegicus [1] stood at 12.8 µmol/kg. In addition, the Relative esterase susceptibility in the test filed under Rattus norvegicus [3] was found to be 0.45.

Take `CCC(=O)OC(OP(=O)(OC(OC(=O)CC)C(C)C)C(CCC/C=C(\C)CC/C=C(\C)CCC=C(C)C)S(=O)(=O)[O-])C(C)C.[K+]` (centres undefined): in the test on Rattus norvegicus [4], the Inhibition is -43%. Further, the Relative esterase susceptibility in the test listed under Rattus norvegicus [3] was 1.1.

Regarding `CCCCCCC(=O)OCOP(=O)(OCOC(=O)CCCCCC)C(CCC/C=C(\C)CC/C=C(\C)CCC=C(C)C)S(=O)(=O)[O-].[K+]` (centres undefined), the ED50 with Rattus norvegicus [5] worked out at 0.18 µmol/kg; with Rattus norvegicus [1], 14 µmol/kg. Also, the Relative esterase susceptibility in the test listed under Rattus norvegicus [3] is listed as 6.5.

With `CC(C)=CCC/C(C)=C/CC/C(C)=C/CCCC(P(=O)(O)O)S(=O)(=O)O` (centres undefined), the values for the ED50 with Rattus norvegicus [5] and in the test on Rattus norvegicus [1] were 0.25 µmol/kg and 16.5 µmol/kg, respectively.

In turn, `CC(OC(=O)C(C)C)OP(=O)(OC(C)OC(=O)C(C)C)C(CCCc1cccc(Oc2ccccc2)c1)S(=O)(=O)O` (centres undefined) gave an ED50 in the test with Rattus norvegicus [1] of 10.1 µmol/kg.

Regarding `CC(C)(C)C(=O)OCOP(=O)(OCOC(=O)C(C)(C)C)C(CCCc1cccc(Oc2ccccc2)c1)S(=O)(=O)[O-].[K+]` (centres undefined), the ED50 in the test on Rattus norvegicus [5] was determined as 1.7 µmol/kg; with Rattus norvegicus [1] it was 3.5 µmol/kg. The Relative esterase susceptibility in the test filed under Rattus norvegicus [3] was found to be 15.

In the case of `CC(C)=CCC/C(C)=C/CC/C(C)=C/CCCC(P(=O)(OCOC(=O)C(C)C)OCOC(=O)C(C)C)S(=O)(=O)[O-].[K+]` (centres undefined), in the test listed under Rattus norvegicus [6], the Relative esterase susceptibility turned out to be 8.1. For the same compound, the figures for the ED50 in the test with Rattus norvegicus [5] and in the test with Rattus norvegicus [1] were 1.7 µmol/kg and 18.8 µmol/kg, respectively.

Turning to `CC(C)=CCC/C(C)=C/CC/C(C)=C/CCCC(P(=O)(OCOC(=O)C(C)(C)C)OCOC(=O)C(C)(C)C)S(=O)(=O)[O-].[K+]` (centres undefined), the Inhibition with Rattus norvegicus [7] is listed as -40%. The compound also registered an ED50 with Rattus norvegicus [1] of 3.9 µmol/kg. Further, the Relative esterase susceptibility in the test listed under Rattus norvegicus [3] was determined as 1.

`CCC(=O)OC(C)OP(=O)(OC(C)OC(=O)CC)C(CCC/C=C(\C)CC/C=C(\C)CCC=C(C)C)S(=O)(=O)[O-].[K+]` (centres undefined): the ED50 in the test with Rattus norvegicus [5] was 7 µmol/kg; with Rattus norvegicus [1] it was 11.6 µmol/kg. In addition, in the test listed under Rattus norvegicus [3], the Relative esterase susceptibility was determined as 1.7.

`CCC(=O)OC(C)OP(=O)(OC(C)OC(=O)CC)C(CCCc1cccc(Oc2ccccc2)c1)S(=O)(=O)[O-].[K+]` (centres undefined): the ED50 with Rattus norvegicus [1] came to 12.6 µmol/kg. Moreover, the Relative esterase susceptibility in the test listed under Rattus norvegicus [3] came out at 17.

For the compound `CC(C)C(=O)OC(OP(=O)(OC(OC(=O)C(C)C)C(C)C)C(CCCc1cccc(Oc2ccccc2)c1)S(=O)(=O)[O-])C(C)C.[K+]` (centres undefined), the Inhibition with Rattus norvegicus [4] is reported as -45%.

Compound `CCC(=O)OC(CC)OP(=O)(OC(CC)OC(=O)CC)C(CCCc1cccc(Oc2ccccc2)c1)S(=O)(=O)O` (centres undefined) returned an ED50 in the test on Rattus norvegicus [1] of 10.9 µmol/kg.

For the compound `CC(C)=CCC/C(C)=C/CC/C(C)=C/CCCC(P(=O)(OC(C)OC(=O)C(C)(C)C)OC(C)OC(=O)C(C)(C)C)S(=O)(=O)[O-].[K+]` (centres undefined), in the test on Rattus norvegicus [4], the Inhibition is reported as -35%. Moreover, in the test listed under Rattus norvegicus [3], the Relative esterase susceptibility is on record as 0.2.

Turning to `CC(C)=CCC/C(C)=C/CC/C(C)=C/CCCC(P(=O)(OC(C)OC(=O)c1ccccc1)OC(C)OC(=O)c1ccccc1)S(=O)(=O)[O-].[K+]` (centres undefined), in the test with Rattus norvegicus [4], the Inhibition is -33%. Further, the Relative esterase susceptibility in the test filed under Rattus norvegicus [3] is recorded as 0.21.

`O=P(O)(O)C(CCCc1cccc(Oc2ccccc2)c1)S(=O)(=O)O` (centres undefined): the ED50 with Rattus norvegicus [5] came out at 0.2 µmol/kg; in the test with Rattus norvegicus [1] it was 19.5 µmol/kg.

In the case of `CC(C)=CCC/C(C)=C/CC/C(C)=C/CCCC(P(=O)(OCOC(=O)c1ccccc1)OCOC(=O)c1ccccc1)S(=O)(=O)[O-].[K+]` (centres undefined), the values for the ED50 with Rattus norvegicus [5] and in the test with Rattus norvegicus [1] were 1.5 µmol/kg and 15 µmol/kg, respectively. Besides, the Relative esterase susceptibility in the test listed under Rattus norvegicus [3] is on record as 1.5.

These data come from ChEMBL document CHEMBL1129471, “Orally active squalene synthase inhibitors: bis((acyloxy)alkyl) prodrugs of the alpha-phosphonosulfonic acid moiety” (J Med Chem, 1996).
